A selection: hits, their analogues and other compounds. The true share with any hit is near 1.8%.
STAT1 inh: STAT1 signaling inhibitors, primary screen, cell-based, HTS, luciferase reporter; NIH 3T3 STAT1-luciferase reporter, IFN-gamma, luminescence; actives 0.35% (n = 200,000); inhibition, % at 5.5 µM; AID 920, 2007;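 active = inhibition above a set limit, the mean inhibition across all tested compounds plus 3 SD, cut at about 34% in these data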;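 note: 0% = IFN-gamma with DMSO and 100% = IFN-gamma with 300 µM nifuroxazide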
PPC-1+TRAIL kill: compounds killing PPC-1 cancer cells with TRAIL present, primary screen, TRAIL potentiator project, ATPLite luminescence, uHTS | PPC-1 cells + TRAIL, ATPLite viability luminescence | cell killing (% activity), % at 4 µM or 5 µM | actives 0.41% (n = 220,000) | AID 1443, 2008;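 active = cell killing above 50% in the first pass at 4 µM, then a duplicate retest at 5 µM averaging 50% or more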;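 note: plate controls were cells with TRAIL plus DMSO for no effect and medium-only wells lacking cells for full effect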
STAT3 act-1: IL-6 driven STAT3 reporter potentiators, primary screen, U3A cells, luciferase, luminescence, MLSCN library; IL-6 STAT3-luciferase reporter; 100% = signal with IL-6 EC80 alone; activation (% of control), % at 5.6 µM; actives 0.91% (n = 190,000);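 active = activation above the screen-wide mean of compound activation plus 3 SD, cut at about 130% in these data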;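 note: 0% = background luminescence of wells with medium and substrate only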
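Assay system – human STAT1-deficient U3A cells with stable STAT3-luciferase reporter · Also added – IL-6 (33 ng/mL) · Schedule – compound 1 h, then IL-6 6 h at 37 °C · Technique – reporter luminescence signal · Evaluation – % activation versus median of IL-6-stimulated wells · Benchmarks – IL-6-only wells as 100% reference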
STAT3 inh: IL-6 driven STAT3 reporter inhibitors, primary screen, U3A cells, luciferase, luminescence, MLSCN library; IL-6 STAT3-luciferase reporter; host cell line lacks STAT1; inhibition, % at 5.5 µM; actives 0.89% (n = 190,000);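 active = inhibition above the mean inhibition across all screened compounds plus 3 SD, cut at about 44% in these data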;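 note: 0% = DMSO only wells and 100% = 100 µM nifuroxazide control wells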
TRAIL sens C8: viability loss with TRAIL in NB7+C8 cells, primary screen, TRAIL sensitizer project, cell-based, ATPlite luminescence. inhibition (viability loss, TRAIL sensitization), % at 10 µM. actives 1% (n = 360,000). AID 624354, 2012;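 active = compounds causing at least 50% loss of cell viability in the single-dose screen, relative to plate controls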
STAT3 act-2: STAT3 reporter potentiators, retest of hits, confirmation, U3A cells, luciferase, luminescence | shares compounds with STAT3 act-1 | IL-6 potentiation; U3A cells lack STAT1; 100 means same as IL-6 alone | potentiation (% of control), % at 5.7 µM | actives 64% (n = 1,200);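 active = percent activation of the STAT3 luciferase reporter above a set limit taken from the earlier primary screen, cut at about 130% in these data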;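 note: 0% = background signal of medium plus substrate and 100% = median of IL-6 with DMSO wells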
NFkB act 2: NF-kB reporter activators in human cells, counter-screen for STAT3 activator project; shares compounds with STAT3 act-1; NF-kappaB reporter activation; activation (% of control), % at 5.7 µM; actives 11% (n = 1,200); AID 1309, 2008; in the data active = activation above about 120%;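 note: reporter induced by TNF-alpha stimulation; 100% = median of stimulated DMSO wells and 0% = no signal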
STAT1 act: STAT1 reporter activators, IFN-gamma induced, counter-screen for STAT3 activator project, cell-based, NIH 3T3, luciferase luminescence | shares compounds with STAT3 act-1 | NIH 3T3 STAT1-luciferase reporter | activation (% of control), % at 5.7 µM | actives 13% (n = 1,200) | AID 1318, 2008;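 active = activation above the solvent-only control well mean plus 3 SD, set per screening run, cut at about 120% in these data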;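 note: 100% = IFN-gamma with DMSO median signal so 100% means no change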
* hit, by the source's call.

What do the screens show for `CC(C)CC(=O)N1CC(C)N(C(=O)CC(C)C)CC1C` (stereo not given)?
STAT1 inh: -3; PPC-1+TRAIL kill: 15; STAT3 act-1: 99; STAT3 inh: 2

What do the screens show for `Cc1cnc(NC(=O)C2(C)CCN2C(=O)C(C)C)s1` (stereo not given)?
TRAIL sens C8: -6

Results for N/C(=N\OC(=O)c1cccc(Br)c1)c1ccccc1 ?
STAT1 inh: -30; PPC-1+TRAIL kill: 7; STAT3 act-1: 158*; STAT3 inh: -72; TRAIL sens C8: 89*; STAT3 act-2: 152*; NFkB act 2: 131*; STAT1 act: 151*

What do the screens show for `Cc1ccc(C)c(C(=O)O/N=C(\N)c2ccc(Br)cc2)c1`?
STAT1 inh: 8; PPC-1+TRAIL kill: -17; STAT3 act-1: 155*; STAT3 inh: -61; TRAIL sens C8: 78*; STAT3 act-2: 150*; NFkB act 2: 108; STAT1 act: 102

How did CCOC(=O)c1c(C)[nH]c(C(=O)OCC(=O)Nc2cc(Cl)ccc2OC)c1C do in these assays?
STAT1 inh: 3; PPC-1+TRAIL kill: 19; STAT3 act-1: 148*; STAT3 inh: -55; TRAIL sens C8: -15; STAT3 act-2: 123; NFkB act 2: 104; STAT1 act: 96

How did CCCCCCN1C[C@@H](O)[C@H](n2cc(-c3ccc(F)cc3)nn2)C[C@@H]1c1ccc(C)cc1 do in these assays?
TRAIL sens C8: 26

How did Nc1c(C(=O)c2ccc(Br)s2)oc2ccccc12 do in these assays?
STAT1 inh: -4; PPC-1+TRAIL kill: -9; STAT3 act-1: 177*; STAT3 inh: -82; TRAIL sens C8: -12; STAT3 act-2: 158*; NFkB act 2: 115; STAT1 act: 110

How did CC(=O)Nc1ccc(S(=O)(=O)NNC(=O)c2cc3c4ccccc4n(C)c3s2)cc1 do in these assays?
STAT1 inh: 4; PPC-1+TRAIL kill: 8; STAT3 act-1: 139*; STAT3 inh: -37; TRAIL sens C8: -12; STAT3 act-2: 142*; NFkB act 2: 106; STAT1 act: 111

How did CC1(C)OC1(C#N)c1ccccc1 (stereo not given) do in these assays?
TRAIL sens C8: -6

Results for C[C@H](NC(=O)c1ncn2c1c(=O)[nH]c1ccccc12)c1ccccc1 ?
TRAIL sens C8: 22

What do the screens show for `Cc1ccccc1Nc1nc(N)nc(COC(=O)c2cccn2C)n1`?
STAT1 inh: -46; PPC-1+TRAIL kill: 19; STAT3 act-1: 114; STAT3 inh: -6; TRAIL sens C8: 1

Results for C[C@H](CO)N1C[C@H](C)[C@H](CN(C)C(=O)NC2CCCCC2)Oc2ncc(Br)cc2C1=O ?
TRAIL sens C8: 0

What do the screens show for `CCOC(=O)c1ccccc1NC(=O)Cn1c(-c2nonc2N)nc2ccccc21`?
STAT1 inh: 2; PPC-1+TRAIL kill: 20; STAT3 act-1: 136*; STAT3 inh: -36; TRAIL sens C8: 0; STAT3 act-2: 105; NFkB act 2: 129*; STAT1 act: 111

Results for COc1ccccc1C(=O)NNC(=O)C(=O)NC(C)(C)C ?
STAT1 inh: -2; PPC-1+TRAIL kill: 12; STAT3 act-1: 143*; STAT3 inh: -48; TRAIL sens C8: -4; STAT3 act-2: 144*; NFkB act 2: 96; STAT1 act: 97

What do the screens show for `O=C(Cn1cnc([N+](=O)[O-])n1)N/N=C/c1cccc2ccccc12`?
STAT1 inh: 11; PPC-1+TRAIL kill: -7; STAT3 act-1: 96; STAT3 inh: 5; TRAIL sens C8: -2

Results for Cn1c(=O)c(C(=O)Nc2ccccn2)c(O)c2ccccc21 ?
STAT1 inh: -23; PPC-1+TRAIL kill: 36; STAT3 act-1: 139*; STAT3 inh: -44; TRAIL sens C8: 62*; STAT3 act-2: 178*; NFkB act 2: 115; STAT1 act: 181*

Results for C/C(=N\Nc1nc(-c2cc(C)ccc2C)cs1)c1cc2c(ccc3ccccc32)oc1=O ?
STAT1 inh: 2; PPC-1+TRAIL kill: 10; STAT3 act-1: 146*; STAT3 inh: -47; TRAIL sens C8: 8; STAT3 act-2: 106; NFkB act 2: 100; STAT1 act: 95

What do the screens show for `Cc1ccc(C(=O)N/C(=C/c2ccco2)C(=O)N2CCOCC2)cc1`?
TRAIL sens C8: -1

Results for CCO[C@H]1OC(C(=O)N2CCN(Cc3ccc4c(c3)OCO4)CC2)=C[C@@H](C2CC2)[C@@H]1CCCO ?
STAT1 inh: 0; PPC-1+TRAIL kill: 31; TRAIL sens C8: 0

How did COc1ccc(S(=O)(=O)Nc2c(C(=O)O)[nH]c3ccccc23)cc1 do in these assays?
TRAIL sens C8: 4

How did Cc1cc(C)nc(N/N=C/c2ccccc2Cl)n1 do in these assays?
PPC-1+TRAIL kill: 29; TRAIL sens C8: 2

How did Nc1nonc1-n1nnc(C(=O)N/N=C/c2ccc(OCc3ccccc3F)cc2)c1CNc1ccccc1 do in these assays?
TRAIL sens C8: 10

How did Cc1cc(C)c(S(=O)(=O)/N=C2/C=C(SCC(=O)O)C(=O)c3ccccc32)cc1C do in these assays?
STAT1 inh: 6; PPC-1+TRAIL kill: 35; STAT3 act-1: 139*; STAT3 inh: -37; TRAIL sens C8: 3; STAT3 act-2: 135*; NFkB act 2: 97; STAT1 act: 96

How did Oc1ccccc1C1CC(c2cccs2)=NC(c2ccc(Cl)cc2)N1 (stereo not given) do in these assays?
STAT1 inh: 33; PPC-1+TRAIL kill: 16; STAT3 act-1: 140*; STAT3 inh: -45; TRAIL sens C8: 36; STAT3 act-2: 139*; NFkB act 2: 108; STAT1 act: 91

Results for CCNC1=C(Cl)C(=O)c2ccccc2C1=O ?
STAT1 inh: -5; PPC-1+TRAIL kill: 7; STAT3 act-1: 94; STAT3 inh: 4; TRAIL sens C8: 3
